Columns and labels:
HCT-116 [1] = assay: Antiproliferative activity against human HCT116 cells assessed as reduction in cell viability after 48 hrs by MTT assay; format: functional, cell-based; settings: HCT-116, 48 h
A549 = assay: Antiproliferative activity against human A549 cells assessed as reduction in cell viability after 48 hrs by MTT assay; format: functional, cell-based; settings: A549, 48 h
Huh-7 = assay: Antiproliferative activity against human HuH7 cells assessed as reduction in cell viability after 48 hrs by MTT assay; format: functional, cell-based; settings: Huh-7, 48 h
HL-60 = assay: Antiproliferative activity against human HL60 cells assessed as reduction in cell viability after 48 hrs by MTT assay; format: functional, cell-based; settings: HL-60, 48 h
[2] = target: Phosphatidylinositol 4,5-bisphosphate 3-kinase catalytic subunit alpha isoform (Homo sapiens, UniProt P42336); assay: Inhibition of PI3Kalpha (unknown origin) using diC8-PI(4,5)P2 as substrate incubated for 3 hrs in presence of ATP by fluorescence polarization assay
Sequence of Phosphatidylinositol 4,5-bisphosphate 3-kinase catalytic subunit alpha isoform (P42336 whole entry, canonical isoform): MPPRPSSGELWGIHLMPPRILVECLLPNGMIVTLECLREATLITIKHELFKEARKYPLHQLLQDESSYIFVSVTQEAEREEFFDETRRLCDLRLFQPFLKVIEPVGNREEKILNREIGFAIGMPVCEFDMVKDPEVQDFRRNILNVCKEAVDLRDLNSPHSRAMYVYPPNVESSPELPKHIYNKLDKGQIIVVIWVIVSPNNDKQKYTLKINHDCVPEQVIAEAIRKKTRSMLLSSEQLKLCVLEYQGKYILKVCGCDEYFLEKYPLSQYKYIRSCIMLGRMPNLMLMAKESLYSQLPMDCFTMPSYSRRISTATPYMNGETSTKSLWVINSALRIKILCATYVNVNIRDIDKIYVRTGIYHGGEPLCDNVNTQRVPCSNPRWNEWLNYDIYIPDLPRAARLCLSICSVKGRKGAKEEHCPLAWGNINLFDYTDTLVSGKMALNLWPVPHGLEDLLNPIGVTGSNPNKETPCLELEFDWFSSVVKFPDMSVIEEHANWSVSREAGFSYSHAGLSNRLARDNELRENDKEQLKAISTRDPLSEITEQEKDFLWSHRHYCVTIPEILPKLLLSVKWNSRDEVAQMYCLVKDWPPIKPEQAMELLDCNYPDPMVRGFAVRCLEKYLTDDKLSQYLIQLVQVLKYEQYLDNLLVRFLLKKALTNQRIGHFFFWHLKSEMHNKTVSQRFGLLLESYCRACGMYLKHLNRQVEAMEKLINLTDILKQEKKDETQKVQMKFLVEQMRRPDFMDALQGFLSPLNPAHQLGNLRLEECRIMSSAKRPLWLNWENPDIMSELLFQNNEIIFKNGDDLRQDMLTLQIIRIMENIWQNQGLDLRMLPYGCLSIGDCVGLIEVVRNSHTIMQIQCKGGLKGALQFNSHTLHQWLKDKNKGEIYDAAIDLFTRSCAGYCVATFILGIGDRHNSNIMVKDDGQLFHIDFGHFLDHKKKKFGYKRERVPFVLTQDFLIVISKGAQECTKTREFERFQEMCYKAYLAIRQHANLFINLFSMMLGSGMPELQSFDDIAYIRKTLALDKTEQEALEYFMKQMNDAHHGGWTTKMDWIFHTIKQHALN
Procedure, shortened: (§1)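 Fluorescence polarization competition assay, 10 μL reactions at pH 7: 2.5 mM MgCl₂, 5 mM HEPES, ATP, 10 mM DTT, 50 ng PI3K isoform, diC8-PI(4,5)P2 substrate. After 3 h at room temperature, reactions were chelator-quenched. Phosphoinositide binding protein and fluorophore-labelled tracer were added, then 1 h dark equilibration and polarization read.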

[3] = target: Phosphatidylinositol 4,5-bisphosphate 3-kinase catalytic subunit beta isoform (Homo sapiens, UniProt P42338); assay: Inhibition of PI3Kbeta (unknown origin) using diC8-PI(4,5)P2 as substrate incubated for 3 hrs in presence of ATP by fluorescence polarization assay; procedure, shortened: as §1
Sequence of Phosphatidylinositol 4,5-bisphosphate 3-kinase catalytic subunit beta isoform (P42338 whole entry, canonical isoform): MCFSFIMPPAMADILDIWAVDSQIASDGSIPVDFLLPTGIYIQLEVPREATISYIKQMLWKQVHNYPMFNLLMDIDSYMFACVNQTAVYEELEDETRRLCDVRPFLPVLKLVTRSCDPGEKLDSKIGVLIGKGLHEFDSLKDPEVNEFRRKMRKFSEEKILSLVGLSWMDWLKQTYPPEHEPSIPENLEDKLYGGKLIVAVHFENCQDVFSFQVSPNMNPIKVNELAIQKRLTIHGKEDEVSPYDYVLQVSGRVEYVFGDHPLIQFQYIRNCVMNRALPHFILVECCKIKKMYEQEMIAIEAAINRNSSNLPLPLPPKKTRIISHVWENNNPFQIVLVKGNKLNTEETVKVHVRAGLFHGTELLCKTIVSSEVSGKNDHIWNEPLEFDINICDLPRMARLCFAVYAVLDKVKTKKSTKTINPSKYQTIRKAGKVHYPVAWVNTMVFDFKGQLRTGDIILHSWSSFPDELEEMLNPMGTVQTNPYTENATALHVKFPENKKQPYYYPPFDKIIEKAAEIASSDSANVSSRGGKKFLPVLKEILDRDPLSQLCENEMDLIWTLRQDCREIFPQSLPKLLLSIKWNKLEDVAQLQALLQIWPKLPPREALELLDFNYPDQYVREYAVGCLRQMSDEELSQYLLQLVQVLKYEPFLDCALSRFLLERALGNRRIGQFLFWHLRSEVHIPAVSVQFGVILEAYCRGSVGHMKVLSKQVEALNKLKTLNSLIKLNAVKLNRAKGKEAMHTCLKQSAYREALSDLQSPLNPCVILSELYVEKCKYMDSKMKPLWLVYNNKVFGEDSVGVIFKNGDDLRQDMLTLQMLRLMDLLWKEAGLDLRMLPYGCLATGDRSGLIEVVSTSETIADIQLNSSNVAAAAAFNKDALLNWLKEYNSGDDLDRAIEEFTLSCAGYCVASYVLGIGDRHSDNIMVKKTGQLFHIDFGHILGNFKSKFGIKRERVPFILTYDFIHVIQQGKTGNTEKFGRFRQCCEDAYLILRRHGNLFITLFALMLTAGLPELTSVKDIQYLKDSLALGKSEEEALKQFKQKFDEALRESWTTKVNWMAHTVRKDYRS

[4] = target: Phosphatidylinositol 4,5-bisphosphate 3-kinase catalytic subunit gamma isoform (Homo sapiens, UniProt P48736); assay: Inhibition of PI3Kgamma (unknown origin) using diC8-PI(4,5)P2 as substrate incubated for 3 hrs in presence of ATP by fluorescence polarization assay; procedure, shortened: as §1
Sequence of Phosphatidylinositol 4,5-bisphosphate 3-kinase catalytic subunit gamma isoform (P48736 whole entry, canonical isoform): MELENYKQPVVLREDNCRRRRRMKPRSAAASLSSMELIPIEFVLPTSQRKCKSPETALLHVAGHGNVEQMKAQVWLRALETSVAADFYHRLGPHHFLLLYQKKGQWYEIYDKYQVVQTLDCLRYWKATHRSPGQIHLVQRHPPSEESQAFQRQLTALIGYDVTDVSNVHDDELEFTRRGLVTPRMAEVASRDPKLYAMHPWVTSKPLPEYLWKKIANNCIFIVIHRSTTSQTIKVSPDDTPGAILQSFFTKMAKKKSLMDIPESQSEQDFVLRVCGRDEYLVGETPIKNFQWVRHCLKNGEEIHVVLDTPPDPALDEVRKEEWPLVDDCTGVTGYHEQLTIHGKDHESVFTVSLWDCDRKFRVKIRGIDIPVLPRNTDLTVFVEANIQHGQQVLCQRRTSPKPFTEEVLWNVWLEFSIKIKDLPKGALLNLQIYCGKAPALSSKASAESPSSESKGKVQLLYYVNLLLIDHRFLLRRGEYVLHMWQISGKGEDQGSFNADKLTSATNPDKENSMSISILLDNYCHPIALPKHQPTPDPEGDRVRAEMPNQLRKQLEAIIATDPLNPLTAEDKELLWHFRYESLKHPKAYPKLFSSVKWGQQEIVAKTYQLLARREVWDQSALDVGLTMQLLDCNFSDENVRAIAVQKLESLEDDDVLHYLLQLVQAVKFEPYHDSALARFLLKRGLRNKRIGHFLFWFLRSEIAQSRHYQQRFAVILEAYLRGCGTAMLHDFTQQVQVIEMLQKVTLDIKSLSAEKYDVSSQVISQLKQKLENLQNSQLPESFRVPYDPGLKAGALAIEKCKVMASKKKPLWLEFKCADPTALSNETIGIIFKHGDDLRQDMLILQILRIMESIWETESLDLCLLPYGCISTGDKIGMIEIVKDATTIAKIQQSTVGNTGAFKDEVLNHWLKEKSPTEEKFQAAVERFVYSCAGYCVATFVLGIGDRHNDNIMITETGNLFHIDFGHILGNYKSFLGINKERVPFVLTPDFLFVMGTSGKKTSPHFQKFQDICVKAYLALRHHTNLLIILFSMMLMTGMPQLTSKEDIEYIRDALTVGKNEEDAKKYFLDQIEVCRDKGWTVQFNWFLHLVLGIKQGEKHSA

[5] = target: T1, Phosphatidylinositol 4,5-bisphosphate 3-kinase catalytic subunit delta isoform (Homo sapiens, UniProt O00329); assay: Inhibition of PI3Kdelta (unknown origin) using diC8-PI(4,5)P2 as substrate incubated for 3 hrs in presence of ATP by fluorescence polarization assay; procedure, shortened: as §1
T1 sequence (O00329 whole entry): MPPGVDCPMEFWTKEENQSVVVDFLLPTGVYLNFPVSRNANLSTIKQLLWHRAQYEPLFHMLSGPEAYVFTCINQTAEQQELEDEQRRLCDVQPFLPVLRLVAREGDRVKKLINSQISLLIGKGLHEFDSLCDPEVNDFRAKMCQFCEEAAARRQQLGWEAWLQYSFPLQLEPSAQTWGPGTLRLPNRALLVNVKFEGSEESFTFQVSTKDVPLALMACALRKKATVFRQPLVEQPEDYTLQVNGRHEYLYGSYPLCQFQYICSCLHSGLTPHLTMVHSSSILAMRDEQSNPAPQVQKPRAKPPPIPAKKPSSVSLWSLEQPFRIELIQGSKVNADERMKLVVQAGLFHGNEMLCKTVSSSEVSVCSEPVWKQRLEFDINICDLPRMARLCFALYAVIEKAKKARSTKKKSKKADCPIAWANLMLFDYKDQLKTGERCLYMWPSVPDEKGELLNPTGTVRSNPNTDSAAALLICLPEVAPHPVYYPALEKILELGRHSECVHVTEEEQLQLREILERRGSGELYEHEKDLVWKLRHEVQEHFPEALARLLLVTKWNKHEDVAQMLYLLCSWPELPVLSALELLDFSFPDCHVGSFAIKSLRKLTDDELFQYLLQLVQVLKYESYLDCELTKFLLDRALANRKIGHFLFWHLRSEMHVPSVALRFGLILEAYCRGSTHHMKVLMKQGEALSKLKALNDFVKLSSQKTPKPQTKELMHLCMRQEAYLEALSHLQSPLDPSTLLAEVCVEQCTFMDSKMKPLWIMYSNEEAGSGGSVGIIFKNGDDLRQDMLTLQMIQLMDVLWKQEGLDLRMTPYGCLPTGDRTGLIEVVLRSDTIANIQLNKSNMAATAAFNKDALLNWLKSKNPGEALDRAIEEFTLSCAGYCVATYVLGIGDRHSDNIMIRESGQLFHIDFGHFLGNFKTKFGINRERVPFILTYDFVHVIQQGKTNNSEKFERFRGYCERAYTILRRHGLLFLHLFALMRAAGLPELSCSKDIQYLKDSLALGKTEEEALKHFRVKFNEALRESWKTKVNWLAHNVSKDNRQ

[6] = Cytotoxicity against human 293T cells; format: cell-based; settings: HEK-293T cells
[7] = target: Serine/threonine-protein kinase mTOR (Homo sapiens, UniProt P42345); assay: Inhibition of mTOR (unknown origin)
HCT-116 [8] = assay: Antitumour activity against human HCT116 cells xenografted in nude mouse assessed as tumour growth inhibition at 10 mg/kg, ig administered every 3 days for 3 weeks and measured after 3 weeks relative to control; format: functional; settings: HCT-116, po, read-out: TGI
Procedure, shortened: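 HCT-116 cells (5 × 10^6 per animal) injected into right flank of nude mice; at ~100 mm³ tumours, randomized into groups of 6. Dosed 10 mg/kg in 5% CMC-Na intragastrically every three days for three weeks; vehicle control 5% CMC-Na. Body weight and tumour size recorded every three days, volume = 0.5 × length × width²; tumours excised and weighed at end. Mean ± SD.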

Row | SMILES | IC50 (HCT-116 [1]) | IC50 (A549) | IC50 (Huh-7) | IC50 (HL-60) | IC50 [2] | IC50 [3] | IC50 [4] | IC50 [5] | CC50 [6] | IC50 [7] | inhibition in vivo at 10 mg/kg (HCT-116 [8])
1 | O=c1oc2ccccc2c2nn(CN3CCN(S(=O)(=O)c4ccc(F)cc4)CC3)cc12 | 2.45 µM | 5.11 µM | 6.44 µM | 6.33 µM | 8.91 µM | > 10 µM | 7.51 µM | 9.76 µM | 298 µM | 9.12 µM | –
2 | CCCS(=O)(=O)N1CCN(Cn2cc3c(=O)oc4ccccc4c3n2)CC1 | 57.6 µM | 79.7 µM | 87.6 µM | 89.4 µM | – | – | – | – | – | – | –
3 | O=c1oc2ccccc2c2nn(CN3CCN(S(=O)(=O)c4ccc(Cl)cc4)CC3)cc12 | 0.81 µM | 1.21 µM | 1.61 µM | 0.64 µM | 1.55 µM | 2.19 µM | 2.65 µM | 4.72 µM | 278 µM | > 10 µM | –
4 | O=c1oc2ccccc2c2nn(CN3CCN(S(=O)(=O)c4ccc([N+](=O)[O-])cc4)CC3)cc12 | 0.92 µM | 2.1 µM | 2.82 µM | 2.67 µM | 2.63 µM | 4.14 µM | 4.01 µM | 5.45 µM | 347 µM | > 10 µM | –
5 | O=c1cc(N2CCOCC2)oc2c(-c3ccccc3)cccc12 [LY-294002] | – | – | – | – | – | – | – | – | – | > 10 µM | 35.2%
6 | O=c1oc2ccccc2c2nn(CN3CCN(S(=O)(=O)c4ccc(Br)cc4)CC3)cc12 | 1.89 µM | 3.09 µM | 5.08 µM | 4.78 µM | 8.3 µM | 9.71 µM | > 10 µM | 9.31 µM | 387 µM | > 10 µM | –
7 | CCCCS(=O)(=O)N1CCN(Cn2cc3c(=O)oc4ccccc4c3n2)CC1 | 87.9 µM | > 100 µM | > 100 µM | > 100 µM | – | – | – | – | – | – | –
8 | O=c1oc2ccccc2c2nn(CN3CCN(S(=O)(=O)CCCl)CC3)cc12 | 45.8 µM | 68.7 µM | 62.9 µM | 78.6 µM | – | – | – | – | – | – | –
9 | CC(C)(C)c1ccc(S(=O)(=O)N2CCN(Cn3cc4c(=O)oc5ccccc5c4n3)CC2)cc1 | 0.47 µM | 0.74 µM | 0.9 µM | 0.84 µM | 0.95 µM | 2.65 µM | 1.32 µM | 0.75 µM | 231 µM | > 10 µM | –
10 | O=c1oc2ccccc2c2nn(CN3CCN(S(=O)(=O)C(F)(F)F)CC3)cc12 | > 100 µM | > 100 µM | > 100 µM | > 100 µM | – | – | – | – | – | – | –
11 | CS(=O)(=O)N1CCN(Cn2cc3c(=O)oc4ccccc4c3n2)CC1 | > 100 µM | > 100 µM | 97.1 µM | > 100 µM | – | – | – | – | – | – | –
12 | O=c1oc2ccccc2c2nn(CN3CCN(S(=O)(=O)CCCCl)CC3)cc12 | 38 µM | 52.1 µM | 48.5 µM | 55.1 µM | – | – | – | – | – | – | –

Source: ChEMBL document CHEMBL4359902, “Development of novel chromeno[4,3-c]pyrazol-4(2H)-one derivates bearing sulfonylpiperazine as antitumor inhibitors targeting PI3Kα” (Eur J Med Chem, 2019)
